Source: PubChem BioAssay
This is a sample that favours compounds with a hit; in the whole collection about 2.3% have one here.
V1R ag counter = agonists of human V1a receptor, primary screen, counter-screen for OXTR agonist project, fluorescence, CHO-V1R cells; 0.25% of 320,000 active; Fluo-8 calcium fluorescence, agonist mode; 0% DMSO, 100% 3 nM vasopressin; activation, % at 3 µM; Vasopressin V1a receptor (Homo sapiens), P37288;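 active means activation above the mean activation of all tested compounds plus 3 SD, per screening run, cut at about 20% in these data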;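 further: signal is peak over basal fluorescence ratio across a 100 second FLIPR read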
Target sequence (P37288 whole entry, looked up): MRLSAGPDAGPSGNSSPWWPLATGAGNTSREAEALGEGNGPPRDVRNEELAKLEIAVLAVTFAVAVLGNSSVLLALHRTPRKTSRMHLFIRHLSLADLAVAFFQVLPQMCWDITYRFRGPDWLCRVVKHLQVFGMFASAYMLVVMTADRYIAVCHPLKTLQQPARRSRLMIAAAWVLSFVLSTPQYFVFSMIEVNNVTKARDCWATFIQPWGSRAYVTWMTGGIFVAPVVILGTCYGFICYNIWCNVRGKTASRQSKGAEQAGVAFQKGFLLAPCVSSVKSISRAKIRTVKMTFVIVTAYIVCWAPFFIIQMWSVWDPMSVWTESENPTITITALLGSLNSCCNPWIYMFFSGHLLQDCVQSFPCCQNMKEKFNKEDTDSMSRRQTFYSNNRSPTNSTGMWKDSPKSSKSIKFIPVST
TAAR1 antag = human TAAR1 antagonists, primary screen, Fluo-8 calcium fluorescence, CHO RD-HGA16 cells. Trace amine-associated receptor 1 (Homo sapiens), Q96RJ0. antagonist. inhibition, % at 3 µM. 1.5% of 360,000 active;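 active means inhibition above a per-plate cutoff, the mean inhibition of test compounds on that plate plus 3 SD, cut at about 49% in these data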;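 further: 0% = DMSO plus EC80 beta-PEA response and 100% = DMSO alone without agonist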
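System: RD-HGA16 CHO cells with stable hTAAR1 and Gα16 | Probe or stimulus: EC80 β-phenethylamine stimulus | Dosing: 3 µM, single point | Times: Dye loading 75 min at 37 °C, then 30 min room temperature | Measured by: Fluo-8 calcium-sensitive fluorescence | Read-out basis: % inhibition of agonist calcium response | Replicates: n of 1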
OXTR potentiator = human OXTR potentiators, primary screen, fluorescence, CHO-OTR cells, Fluo-8 calcium. Oxytocin receptor (Homo sapiens), P30559. Fluo-8 calcium fluorescence, potentiator mode; 0% = oxytocin EC15, 100% = EC100. activation, % at 3 µM. 0.061% of 320,000 active. AID 2445, 2010;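 active means activation above that plate's cutoff, the mean activation of tested compounds plus 3 SD, cut at about 6.6% in these data, passing the limit was not always enough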;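 further: 100% uses oxytocin at 75 nM as the full agonist control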
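Material: CHO-OTR cells, human receptor; compound dosing: single dose, 3.0 µM nominal final compound concentration; schedule: 6 min compound pre-incubation at room temperature, 100 s kinetic read; measured by: kinetic Fluo-8 calcium fluorescence; read-out basis: % activation vs EC15 and EC100 oxytocin; controls: EC15 oxytocin alone as 0%, 75 nM oxytocin as 100%; replicates: singlicate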
OXTR ag = human OXTR agonists, primary screen, fluorescence, CHO-OTR cells, Fluo-8 calcium; activation, % at 3 µM; Fluo-8 calcium fluorescence; normalized: DMSO 0%, oxytocin 100%; 0.32% of 320,000 active;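 active means activation above the mean of all tested compounds plus 3 SD, cutoff set per screening run, cut at about 20% in these data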;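 further: peak over basal fluorescence ratio from a 100 s FLIPR kinetic read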
TAAR1 ag = human TAAR1 agonists, primary screen, Fluo-8 calcium fluorescence, CHO RD-HGA16 cells; Trace amine-associated receptor 1 (Homo sapiens), Q96RJ0; vehicle wells 0%, saturating PEA agonist 100%; activation, % at 3 µM; 0.99% of 360,000 active; AID 624467, 2012;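 active means activation above the mean activation of all test compounds in the run plus 3 SD, cut at about 38% in these data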
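test system = CHO RD-HGA16 cells carrying human TAAR1 plus Gα16 | schedule = 17-24 h seeding, 75 min 37 °C dye, 30 min RT | compound dosing = 3 µM single concentration | control set = DMSO and PEA EC100 | replicates = n 1 | signal = Fluo-8 fluorescence, 5 s baseline then 140 s kinetic read | measure = percent activation vs PEA EC100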
* marks the source's active call; other numbers are inactive results; nt = not tested or not shown.

SMILES	V1R ag counter	TAAR1 antag	OXTR potentiator	OXTR ag	TAAR1 ag
Cn1nc(CC(=O)Nc2ncc(Br)s2)c2ccccc2c1=O	8.1	29.0	-21.3	12.4	44.2*
CCCc1ccc(C(O)c2ncc(-c3cccc(C)c3)[nH]2)cc1 (stereo not drawn)	nt	3.7	nt	nt	1.6
COc1ccccc1N1CCN(C(=O)C2CCN(S(=O)(=O)c3ccc4c(c3)CC(C)N4C(C)=O)CC2)CC1 (stereo not drawn)	7.5	24.1	-11.1	4.8	10.1
COc1ccc(S(=O)(=O)N/N=c2\oc3c(OC)cccc3cc2S(=O)(=O)c2ccc(C)cc2)cc1OC	0.1	10.6	-6.1	1.2	14.9
Cc1ccc(C(=O)N2CCC3(CC2)Oc2ccc(Cl)cc2C(=O)C32CC(c3cccnc3)=NO2)s1 (stereo not drawn)	0.8	30.6	-9.3	0.4	6.7
COc1cccc(C2=NOC(C(=O)Nc3cccnc3Cl)C2)c1 (stereo not drawn)	1.2	-1.0	-9.0	-0.5	7.0
CC(C)=CCC[C@](C)(O)C1CC[C@]2(C)C1[C@H](O)CC1[C@@]3(C)CC[C@H](O[C@@H]4O[C@H](CO)[C@@H](O)[C@H](O)[C@H]4O[C@@H]4O[C@H](CO)[C@@H](O)[C@H](O)[C@H]4O)C(C)(C)C3CC[C@]12C (stereo partly drawn)	38.1*	25.7	-12.3	70.1*	18.2
CCOC(=O)Cc1csc(NC(=O)C(C)c2ccc([N+](=O)[O-])cc2)n1 (stereo not drawn)	25.9*	20.1	-20.6	26.7*	49.7*
O=C(NCCOc1ccccc1)c1ccccc1Cl	-0.5	-1.8	2.5	-0.3	-0.2
COc1ccccc1NC(=O)Nc1nc(CC(=O)NCc2cccnc2)cs1	0.6	15.7	-10.8	-0.2	1.3
COc1cccc(NC(=O)c2oc3ccc(S(=O)(=O)N4CCOCC4)cc3c2C)c1	4.0	52.1*	-1.9	-0.2	18.9
OC[C@@H]1CN(Cc2ccc(-c3ccccc3)cc2)C[C@H](n2cnc3c(Nc4ccccc4)ncnc32)O1	nt	51.5*	nt	nt	10.7
Cc1cc(C(=O)CSc2nc(N)cc(N)n2)c(C)n1CCc1ccc(F)cc1	2.1	16.6	-13.9	5.1	38.9*
CCCN1C(=O)/C(=C/c2ccc(N3CCCC3)c(C)c2)NC1=S	113.0*	99.2*	-24.5	112.2*	129.0*
CCOC(=O)C1CCCN(C(=O)Cc2c(C(=O)O)[nH]c3ccccc23)C1 (stereo not drawn)	0.3	31.8	-2.3	0.6	39.5*
Cc1ccc(Cl)cc1NC(=O)CN1C(=O)NC2(CCCCCC2)C1=O	1.1	11.4	-6.7	-1.0	5.6
Cc1ccc(SC/C(O)=C(\C#N)c2nc3ccccc3s2)cc1	8.4	-3.5	-29.9	11.2	7.0
CCN(C[C@H]1N[C@@](C)(C(=O)OC)[C@H]2C(=O)N(C)C(=O)[C@@H]12)C(=O)Nc1ccc(Cl)cc1	0.9	1.1	3.4	1.0	2.2
COc1ccc(C2(O)CCN(CC(=O)Nc3nc(-c4ccccc4)cs3)CC2)cc1	3.3	51.3*	-6.6	3.2	12.9
O=c1c2ccccc2nc2oc3ccccc3n12	-0.5	15.4	-9.2	-0.2	0.2
NS(=O)(=O)c1ccc(Nc2nc(-c3cccc([N+](=O)[O-])c3)cs2)cc1	-0.8	54.5*	-6.7	-1.4	7.2
COc1ccccc1NC(=O)Nc1nc(CC(=O)NCc2ccccn2)cs1	5.3	45.2	-3.4	0.2	10.3
C#CCOCCOCCOCCNc1nc(N2CCN(C(=O)CCCCCCCCCCNC(=O)[C@H](CCCCN)n3cc(CCO)nn3)CC2)nc(N2CCN(C(=O)CCCCCCCCCCNC(=O)[C@H](CCCCN)n3cc(C[C@@H](C)CC)nn3)CC2)n1	24.6*	nt	-13.5	6.1	nt
COc1ccccc1-c1cc2nc(NCCc3ccc(S(N)(=O)=O)cc3)ccn2n1	nt	55.5*	nt	nt	4.1
Cc1ccc(NC(=O)c2cc(N3C(=O)C=CC3=O)ccc2N2CCOCC2)cc1Cl	0.4	51.2*	-5.0	2.4	30.1
